Test results as given in ChEMBL document CHEMBL4428136, “Cell Active Hydroxylactam Inhibitors of Human Lactate Dehydrogenase with Oral Bioavailability in Mice” (ACS Med Chem Lett, 2016).

What was measured:
[1] = Lipophilicity, log D of the compound at pH 7.4 by high throughput method; assay type: physicochemical; details: buffer
[2] = Apparent permeability across apical to basolateral side in MDCK cells; assay type: ADME, cell-based, Canis lupus familiaris; details: dog
[3] = Protein binding in CD-1 mouse plasma; assay type: ADME, cell-free; details: read-out: PPB (converted)
[4] = AUC in CD-1 mouse at 1 mg/kg, iv administered as bolus by LC-MS/MS analysis; assay type: ADME, organism-based; details: in vivo
[5] = AUC in CD-1 mouse at 5 mg/kg, po administered as suspension by LC-MS/MS analysis; assay type: ADME, organism-based; details: in vivo
[6] = AUC in CD-1 mouse at 50 mg/kg, po administered as suspension by LC-MS/MS analysis; assay type: ADME, organism-based; details: in vivo
[7] = AUC in CD-1 mouse at 100 mg/kg, po administered as suspension by LC-MS/MS analysis; assay type: ADME, organism-based; details: in vivo
[8] = AUC in CD-1 mouse at 200 mg/kg, po administered as suspension by LC-MS/MS analysis; assay type: ADME, organism-based; details: in vivo
[9] = Cmax in CD-1 mouse at 1 mg/kg, iv administered as bolus by LC-MS/MS analysis; assay type: ADME, organism-based; parameters: dose 1 mg/kg, route intravenous; details: in vivo
[10] = Cmax in CD-1 mouse at 5 mg/kg, po administered as suspension by LC-MS/MS analysis; assay type: ADME, organism-based; parameters: dose 5 mg/kg, route oral; details: in vivo
[11] = Cmax in CD-1 mouse at 50 mg/kg, po administered as suspension by LC-MS/MS analysis; assay type: ADME, organism-based; parameters: dose 50 mg/kg, route oral; details: in vivo
[12] = Cmax in CD-1 mouse at 100 mg/kg, po administered as suspension by LC-MS/MS analysis; assay type: ADME, organism-based; parameters: dose 100 mg/kg, route oral; details: in vivo
[13] = Cmax in CD-1 mouse at 200 mg/kg, po administered as suspension by LC-MS/MS analysis; assay type: ADME, organism-based; parameters: dose 200 mg/kg, route oral; details: in vivo
[14] = Oral bioavailability in CD-1 mouse at 5 mg/kg; assay type: ADME, organism-based; details: in vivo
Method in brief: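 Bioavailability was derived from paired intravenous and oral administration in mice, with the oral dose at 5 mg/kg.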

[15] = Half life in CD-1 mouse at 1 mg/kg, iv administered as bolus by LC-MS/MS analysis; assay type: ADME, organism-based; details: in vivo
[16] = Volume of distribution at steady state in CD-1 mouse at 1 mg/kg, iv administered as bolus by LC-MS/MS analysis; assay type: ADME, organism-based; details: in vivo, read-out: Vdss
[17] = Plasma clearance in CD-1 mouse at 1 mg/kg, iv administered as bolus by LC-MS/MS analysis; assay type: ADME, organism-based
[18] = target: L-lactate dehydrogenase B chain (Homo sapiens, UniProt P07195); test: Inhibition of human recombinant carboxy-terminal His-tagged LDHB by UV endpoint assay
Sequence of L-lactate dehydrogenase B chain (P07195 whole entry): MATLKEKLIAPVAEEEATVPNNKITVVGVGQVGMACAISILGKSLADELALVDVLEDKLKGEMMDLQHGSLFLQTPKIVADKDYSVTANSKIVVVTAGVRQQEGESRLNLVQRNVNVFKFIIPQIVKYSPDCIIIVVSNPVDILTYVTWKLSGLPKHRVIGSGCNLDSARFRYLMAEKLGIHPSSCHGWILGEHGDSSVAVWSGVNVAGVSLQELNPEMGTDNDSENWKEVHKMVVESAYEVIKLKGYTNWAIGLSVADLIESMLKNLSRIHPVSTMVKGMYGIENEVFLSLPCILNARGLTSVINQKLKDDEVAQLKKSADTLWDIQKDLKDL

Compound | logD [1] | Papp A→B [2] [×10⁻⁶ cm/s] | IC50 [18] [nM] | other results
O=C1N[C@](c2ccc(N3CCOCC3)cc2)(c2ccsc2)CC(O)=C1Sc1ccccc1Cl | 0.6 | 3.4 | – | fraction unbound [3]: 0.009; AUC [4]: 1.5 µM·h; AUC [5]: 5.1 µM·h; AUC [6]: 125 µM·h; AUC [7]: 250 µM·h; AUC [8]: 403 µM·h; Cmax [9]: 2.5 µM; Cmax [10]: 1.7 µM; Cmax [11]: 60.7 µM; Cmax [12]: 224 µM; Cmax [13]: 440 µM; bioavailability [14]: 70%; half-life [15]: 1 h; Vd [16]: 1.4 L/kg; clearance [17]: 21.1 mL/min/kg
N#CC1CCN(c2ccc(C3(c4ccsc4)CC(O)=C(Sc4ccccc4Cl)C(=O)N3)cc2)CC1 (stereo not given) | 0.8 | – | – | –
CC1CN(c2ccc(C3(c4ccsc4)CC(O)=C(Sc4ccccc4Cl)C(=O)N3)cc2)CC(C)O1 (stereo not given) | 1.3 | 6 | – | fraction unbound [3]: < 0.001
O=C1NC(c2ccc(N3CCOCC3=O)cc2)(c2ccsc2)CC(O)=C1Sc1ccccc1Cl (stereo not given) | 0.4 | – | – | –
CC1(C)CN(c2ccc(C3(c4ccsc4)CC(O)=C(Sc4ccccc4Cl)C(=O)N3)cc2)CCO1 (stereo not given) | 1.3 | – | – | –
O=C1NC(c2ccc(N3CCC4(CC3)COC4)cc2)(c2ccsc2)CC(O)=C1Sc1ccccc1Cl (stereo not given) | 0.7 | – | – | –
COC1CCN(c2ccc(C3(c4ccsc4)CC(O)=C(Sc4ccccc4Cl)C(=O)N3)cc2)CC1 (racemic) | 1.2 | – | – | –
O=C1NC(c2ccsc2)(c2cccc(NC3CCOCC3)c2)CC(O)=C1Sc1ccccc1Cl (racemic) | -0.3 | 0.5 | – | –
O=C1NC(c2ccsc2)(c2cccc(Nc3ccc(F)cc3)c2)CC(O)=C1Sc1ccccc1Cl (racemic) | 2.4 | 1 | – | fraction unbound [3]: < 0.001

Now from value to compound, other results behind:

logD [1] | Papp A→B [2] [×10⁻⁶ cm/s] | IC50 [18] [nM] | Compound | other results
– | – | 210 | COc1ccc(C2(c3ccsc3)CC(O)=C(Sc3ccccc3Cl)C(=O)N2)cc1 (stereo not given) | –
– | – | > 10000 | O=C1NC(c2ccsc2)(c2ccccn2)CC(O)=C1Sc1ccccc1Cl (stereo not given) | –
– | – | 2300 | O=C1NC(c2ccccc2)(c2cscn2)CC(O)=C1Sc1ccccc1Cl (stereo not given) | –
– | – | 1800 | O=C1NC(c2ccsc2)(c2ccccc2F)CC(O)=C1Sc1ccccc1Cl (stereo not given) | –
– | – | 1100 | N#Cc1ccc(C2(c3ccsc3)CC(O)=C(Sc3ccccc3Cl)C(=O)N2)cc1 (stereo not given) | –
0.8 | 7.4 | – | O=C1NC(c2ccccc2)(c2ccsc2)CC(O)=C1Sc1ccccc1Cl (stereo not given) | –
1.4 | 9.4 | 2200 | O=C1NC(c2ccccc2)(c2ccccc2)CC(O)=C1Sc1ccccc1Cl | fraction unbound [3]: 0.007
2.1 | 1.7 | – | O=C1NC(c2ccc(N3CCCCC3)cc2)(c2ccsc2)CC(O)=C1Sc1ccccc1Cl (racemic) | fraction unbound [3]: < 0.001
3.5 | – | – | O=C1NC(c2ccc(C3CCCCC3)cc2)(c2ccsc2)CC(O)=C1Sc1ccccc1Cl (racemic) | –
